Reference: ChEMBL document CHEMBL2429728, “Novel Macrocyclic Amidinoureas: Potent Non-Azole Antifungals Active against Wild-Type and Resistant Candida Species” (2013)
≈ marks a conversion by molar mass, not a printed value.

How the values were obtained:
Format in all cases: functional
[1] = system: Pichia kudriavzevii; assay: Antifungal activity against wild type Candida krusei ATCC 14243 after 24 hrs by visually and spectrophotometric analysis; details: ATCC 14243, 24 h
[2] = system: Candida parapsilosis; assay: Antifungal activity against wild type Candida parapsilosis ATCC 34136 after 24 hrs by visually and spectrophotometric analysis; details: Lodderomyces parapsilosis, ATCC 34136, 24 h
[3] = system: Candida albicans; assay: Antifungal activity against wild type Candida albicans ATCC 60193 after 24 hrs by visually and spectrophotometric analysis; details: ATCC 60193, 24 h
[4] = system: Candida tropicalis; assay: Antifungal activity against wild type Candida tropicalis after 24 hrs by visually and spectrophotometric analysis
[5] = system: Nakaseomyces glabratus; assay: Antifungal activity against wild type Candida glabrata after 24 hrs by visually and spectrophotometric analysis
[6] = system: Nakaseomyces glabratus; assay: Antifungal activity against fluconazole-resistant Candida glabrata DSY2271 increase expressing of CgCDR2 genes after 24 hrs by visually and spectrophotometric analysis; details: DSY2271, 24 h
How it was run: (§1)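 Endpoint is MIC90, in μg/mL, read at 24 h by both visual inspection and spectrophotometry.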

[7] = system: Clavispora lusitaniae; assay: Antifungal activity against Candida lusitaniae ATCC 200950 after 24 hrs by visually and spectrophotometric analysis; details: ATCC 200950, 24 h
How it was run: (§2)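 Read-out is MIC90 in μg/mL, scored at 24 h both by eye and spectrophotometrically. The panel is Candida isolates that earlier reports describe as amphotericin B-resistant, with amphotericin B run alongside as the reference drug.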

[8] = system: Candida albicans; assay: Antifungal activity against fluconazole-resistant Candida albicans DSY296 harboring ERG11 gene mutant and increase expressing of CDR1 and CDR2 genes after 24 hrs by visually and spectrophotometric analysis; details: DSY296, 24 h; how it was run: as §1
[9] = system: Candida tropicalis; assay: Antifungal activity against Candida tropicalis ATCC 200956 after 24 hrs by visually and spectrophotometric analysis; details: ATCC 200956, 24 h; how it was run: as §2
[10] = system: Candida albicans; assay: Antifungal activity against fluconazole-resistant Candida albicans DSY284 harboring ERG11 gene mutant and increase expressing of CDR1 and CDR2 genes after 24 hrs by visually and spectrophotometric analysis; details: DSY284, 24 h; how it was run: as §1
[11] = system: Candida albicans; assay: Antifungal activity against fluconazole-resistant Candida albicans DSY735 expressing high level of CDR1 and CDR2 genes after 24 hrs by visually and spectrophotometric analysis; details: DSY735, 24 h; how it was run: as §1
[12] = system: Clavispora lusitaniae; assay: Antifungal activity against Candida lusitaniae ATCC 200952 after 24 hrs by visually and spectrophotometric analysis; how it was run: as §2
[13] = system: Clavispora lusitaniae; assay: Antifungal activity against Candida lusitaniae ATCC 200953 after 24 hrs by visually and spectrophotometric analysis; how it was run: as §2
[14] = system: Kluyveromyces marxianus; assay: Antifungal activity against wild type Candida kefyr after 24 hrs by visually and spectrophotometric analysis
[15] = system: Clavispora lusitaniae; assay: Antifungal activity against Candida lusitaniae ATCC 60247 after 24 hrs by visually and spectrophotometric analysis; details: ATCC 60247, 24 h; how it was run: as §2
[16] = system: Nakaseomyces glabratus; assay: Antifungal activity against fluconazole-resistant Candida glabrata DSY754 increase expressing of CgCDR1 gene after 24 hrs by visually and spectrophotometric analysis; details: DSY754, 24 h; how it was run: as §1
[17] = system: Meyerozyma guilliermondii; assay: Antifungal activity against wild type Candida guilliermondii after 24 hrs by visually and spectrophotometric analysis
[18] = system: Nakaseomyces glabratus; assay: Antifungal activity against fluconazole-resistant Candida glabrata DSY756 increase expressing of CgCDR1, CgCDR2, and CgSNQ2 genes after 24 hrs by visually and spectrophotometric analysis; details: DSY756, 24 h; how it was run: as §1
[19] = system: Candida albicans; assay: Antifungal activity against Candida albicans ATCC 200955 after 24 hrs by visually and spectrophotometric analysis; details: ATCC 200955, 24 h; how it was run: as §1
[20] = system: Clavispora lusitaniae; assay: Antifungal activity against Candida lusitaniae ATCC 24348 after 24 hrs by visually and spectrophotometric analysis; details: ATCC 24348, 24 h; how it was run: as §2
[21] = system: Candida albicans; assay: Antifungal activity against fluconazole-resistant Candida albicans DSY751 harboring ERG11 gene mutant and increase expressing of MDR1 gene after 24 hrs by visually and spectrophotometric analysis; details: DSY751, 24 h; how it was run: as §1
[22] = system: Candida albicans; assay: Antifungal activity against fluconazole-resistant Candida albicans DSY348 harboring ERG11 gene mutant and increase expressing of CDR1 and CDR2 genes after 24 hrs by visually and spectrophotometric analysis; details: DSY348, 24 h; how it was run: as §1
[23] = system: Nakaseomyces glabratus; assay: Antifungal activity against fluconazole-resistant Candida glabrata DSY2254 increase expressing of CgCDR1 and CgCDR2 genes after 24 hrs by visually and spectrophotometric analysis; details: DSY2254, 24 h; how it was run: as §1
[24] = system: Candida albicans; assay: Antifungal activity against fluconazole-resistant Candida albicans DSY775 harboring ERG11 gene mutant and increase expressing of CDR1 and CDR2 genes after 24 hrs by visually and spectrophotometric analysis; details: DSY775, 24 h; how it was run: as §1
[25] = system: Clavispora lusitaniae; assay: Antifungal activity against Candida lusitaniae ATCC 200951 after 24 hrs by visually and spectrophotometric analysis; how it was run: as §2
[26] = system: Candida albicans; assay: Antifungal activity against fluconazole-resistant Candida albicans DSY289 harboring ERG11 gene mutant and increase expressing of CDR1 and CDR2 genes after 24 hrs by visually and spectrophotometric analysis; details: DSY289, 24 h; how it was run: as §1
[27] = system: Candida albicans; assay: Antifungal activity against fluconazole-resistant Candida albicans DSY292 harboring ERG11 gene mutant and increase expressing of MDR1 gene after 24 hrs by visually and spectrophotometric analysis; details: DSY292, 24 h; how it was run: as §1
[28] = system: Nakaseomyces glabratus; assay: Antifungal activity against fluconazole-resistant Candida glabrata DSY530 increase expressing of CgCDR1 gene after 24 hrs by visually and spectrophotometric analysis; details: DSY530, 24 h; how it was run: as §1

Structure (SMILES): C/C=C/CNC(=N)NCCCCCCCCN1CCCCCCCCNC(=N)NC1=O
- MIC50 [1]: 5 µg/mL (≈ 11.5 µM)
- MIC50 [2]: 5 µg/mL (≈ 11.5 µM)
- MIC50 [3]: 2.5 µg/mL (≈ 5.74 µM)
- MIC50 [4]: 1.25 µg/mL (≈ 2.87 µM)
- MIC50 [5]: 20 µg/mL (≈ 45.9 µM)

Structure (SMILES): C/C=C/CNC(=N)NCCCCCCCCN1CCCCCOC(=O)CCNC(=N)NC1=O.O=C(O)C(F)(F)F
- MIC90 [6]: 32 µg/mL
- MIC90 [1]: 32 µg/mL
- MIC90 [7]: 8 µg/mL
- MIC90 [2]: 8 µg/mL
- MIC90 [8]: 16 µg/mL
- MIC90 [9]: 16 µg/mL
- MIC90 [10]: 8 µg/mL
- MIC90 [11]: 16 µg/mL
- MIC90 [12]: 4 µg/mL
- MIC90 [13]: 8 µg/mL
- MIC90 [14]: 16 µg/mL
- MIC90 [15]: 4 µg/mL
- MIC90 [16]: 32 µg/mL
- MIC90 [17]: 8 µg/mL
- MIC90 [18]: 64 µg/mL
- MIC90 [19]: 4 µg/mL
- MIC90 [3]: 16 µg/mL
- MIC90 [20]: 8 µg/mL
- MIC90 [21]: 16 µg/mL
- MIC90 [22]: 8 µg/mL
- MIC90 [23]: 64 µg/mL
- MIC90 [24]: 16 µg/mL
- MIC90 [25]: 4 µg/mL
- MIC90 [26]: 8 µg/mL
- MIC90 [27]: 16 µg/mL
- MIC90 [28]: 32 µg/mL
- MIC90 [4]: 16 µg/mL
- MIC90 [5]: 32 µg/mL

Structure (SMILES): C[C@@H]1[C@H](O)[C@@H](C)/C=C/C=C/C=C/C=C/C=C/C=C/C=C/[C@H](O[C@@H]2O[C@H](C)[C@@H](O)[C@H](N)[C@@H]2O)C[C@@H]2O[C@](O)(C[C@@H](O)C[C@@H](O)[C@H](O)CC[C@@H](O)C[C@@H](O)CC(=O)O[C@H]1C)C[C@H](O)[C@H]2C(=O)O [AMPHOTERICIN B]
- MIC90 [7]: 1 µg/mL (≈ 1.08 µM)
- MIC90 [9]: 8 µg/mL (≈ 8.66 µM)
- MIC90 [12]: 2 µg/mL (≈ 2.16 µM)
- MIC90 [13]: 1 µg/mL (≈ 1.08 µM)
- MIC90 [15]: 0.125 µg/mL (≈ 0.135 µM)
- MIC90 [19]: 2 µg/mL (≈ 2.16 µM)
- MIC90 [20]: 0.125 µg/mL (≈ 0.135 µM)
- MIC90 [25]: 1 µg/mL (≈ 1.08 µM)

Structure (SMILES): C[C@@H](c1ncncc1F)[C@](O)(Cn1cncn1)c1ccc(F)cc1F [VORICONAZOLE]
- MIC90 [6]: 0.125 µg/mL (≈ 0.358 µM)
- MIC90 [8]: 8 µg/mL (≈ 22.9 µM)
- MIC90 [10]: 4 µg/mL (≈ 11.5 µM)
- MIC90 [11]: 2 µg/mL (≈ 5.73 µM)
- MIC90 [16]: 2 µg/mL (≈ 5.73 µM)
- MIC90 [18]: 4 µg/mL (≈ 11.5 µM)
- MIC90 [21]: 0.25 µg/mL (≈ 0.716 µM)
- MIC90 [22]: 0.25 µg/mL (≈ 0.716 µM)
- MIC90 [23]: 2 µg/mL (≈ 5.73 µM)
- MIC90 [24]: 8 µg/mL (≈ 22.9 µM)
- MIC90 [26]: 8 µg/mL (≈ 22.9 µM)
- MIC90 [27]: 2 µg/mL (≈ 5.73 µM)
- MIC90 [28]: 0.5 µg/mL (≈ 1.43 µM)

Structure (SMILES): OC(Cn1cncn1)(Cn1cncn1)c1ccc(F)cc1F [FLUCONAZOLE]
- MIC90 [6]: 64 µg/mL (≈ 209 µM)
- MIC90 [1]: 256 µg/mL (≈ 836 µM)
- MIC90 [2]: 0.5 µg/mL (≈ 1.63 µM)
- MIC90 [8]: 128 µg/mL (≈ 418 µM)
- MIC90 [10]: 256 µg/mL (≈ 836 µM)
- MIC90 [11]: 64 µg/mL (≈ 209 µM)
- MIC90 [14]: 1 µg/mL (≈ 3.27 µM)
- MIC90 [16]: 64 µg/mL (≈ 209 µM)
- MIC90 [17]: 4 µg/mL (≈ 13.1 µM)
- MIC90 [18]: 128 µg/mL (≈ 418 µM)
- MIC90 [3]: 2 µg/mL (≈ 6.53 µM)
- MIC90 [21]: 256 µg/mL (≈ 836 µM)
- MIC90 [22]: 32 µg/mL (≈ 104 µM)
- MIC90 [23]: 128 µg/mL (≈ 418 µM)
- MIC90 [24]: 128 µg/mL (≈ 418 µM)
- MIC90 [26]: 256 µg/mL (≈ 836 µM)
- MIC90 [27]: 64 µg/mL (≈ 209 µM)
- MIC90 [28]: 64 µg/mL (≈ 209 µM)
- MIC90 [4]: 2 µg/mL (≈ 6.53 µM)
- MIC90 [5]: 16 µg/mL (≈ 52.2 µM)

Structure (SMILES): C/C=C/CNC(=N)NCCCCCCCCN1CCCCCCOc2ccccc2CNC(=N)NC1=O.O=C(O)C(F)(F)F
- MIC90 [6]: 36 µg/mL
- MIC90 [1]: 4 µg/mL
- MIC90 [7]: 5 µg/mL
- MIC90 [2]: 2 µg/mL
- MIC90 [8]: 10 µg/mL
- MIC90 [9]: 10 µg/mL
- MIC90 [10]: 9 µg/mL
- MIC90 [11]: 5 µg/mL
- MIC90 [12]: 5 µg/mL
- MIC90 [13]: 5 µg/mL
- MIC90 [14]: 2 µg/mL
- MIC90 [15]: 5 µg/mL
- MIC90 [16]: 40 µg/mL
- MIC90 [17]: 2 µg/mL
- MIC90 [18]: 36 µg/mL
- MIC90 [19]: 5 µg/mL
- MIC90 [3]: 4 µg/mL
- MIC90 [20]: 5 µg/mL
- MIC90 [21]: 10 µg/mL
- MIC90 [22]: 5 µg/mL
- MIC90 [23]: 40 µg/mL
- MIC90 [24]: 10 µg/mL
- MIC90 [25]: 5 µg/mL
- MIC90 [26]: 5 µg/mL
- MIC90 [27]: 10 µg/mL
- MIC90 [28]: 36 µg/mL
- MIC90 [4]: 1 µg/mL
- MIC90 [5]: 16 µg/mL
